Consider twelve compounds from ChEMBL document CHEMBL4428080, “Discovery and Pharmacological Characterization of Novel Quinazoline-Based PI3K Delta-Selective Inhibitors” (ACS Med Chem Lett, 2016).

Values after ≈ are worked out from the molar mass of the structure shown. Some results are limits rather than exact numbers.

A short description of data set [1]: Octanol/water partition coefficient, log P of the compound by high-throughput assay. It is filed as physicochemical.
Data set [2] in a line: Equilibrium solubility of the compound at pH 6.8 by high-throughput assay. In kind it is physicochemical. Conditions: buffer. The procedure, abridged: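 High-throughput equilibrium solubility determination at pH 6.8, reported in mM.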
A short description of data set [3]: Volume of distribution at steady state in Sprague-Dawley rat at 1 mg/kg, iv by HPLC method. It is filed as ADME, organism-based. Conditions: in vivo, read-out: Vdss.
Data set [4] is described as follows: Dose normalized AUC in Sprague-Dawley rat at 1 mg/kg, iv by HPLC method. In kind it is ADME, organism-based. Conditions: in vivo.
A short description of data set [5]: Dose normalized AUC in Sprague-Dawley rat at 3 mg/kg, po by HPLC method. It is filed as ADME, organism-based. Conditions: in vivo.
The nature of data set [6]: Oral bioavailability in Sprague-Dawley rat at 3 mg/kg by HPLC method. It is filed as ADME, organism-based. Conditions: in vivo. The procedure, abridged: (§1)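 Oral PK in Sprague Dawley rats at 3 or 30 mg/kg and in dogs at 0.3 mg/kg. Dose-normalized parameters are scaled to 1 mg·kg^-1.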
Data set [7] can be described thus: Dose normalized Cmax in Sprague-Dawley rat at 3 mg/kg, po by HPLC method. In kind it is ADME, organism-based. Conditions: in vivo. The procedure, abridged:
as §1

The nature of data set [8]: Tmax in Sprague-Dawley rat at 3 mg/kg, po by HPLC method. In kind it is ADME, organism-based. Conditions: in vivo. In short, it runs like this:
as §1

The nature of data set [9]: Dose normalized AUC in Sprague-Dawley rat at 30 mg/kg, po by HPLC method. In kind it is ADME, organism-based. Conditions: in vivo. The procedure, abridged:
as §1

Data set [10] can be described thus: Oral bioavailability in Sprague-Dawley rat at 30 mg/kg by HPLC method. In kind it is ADME, organism-based. Conditions: in vivo. In short, it runs like this: as §1
Data set [11] can be described thus: Dose normalized Cmax in Sprague-Dawley rat at 30 mg/kg, po by HPLC method. It is filed as ADME, organism-based. Conditions: in vivo. In short, it runs like this:
as §1

The nature of data set [12]: Tmax in Sprague-Dawley rat at 30 mg/kg, po by HPLC method. It is filed as ADME, organism-based. Conditions: in vivo. In short, it runs like this: as §1
The nature of data set [13]: Volume of distribution at steady state in Beagle dog at 0.1 mg/kg, iv by HPLC method. It is filed as ADME, organism-based, Canis lupus familiaris. Conditions: in vivo, read-out: Vdss.
A short description of data set [14]: Dose normalized AUC in Beagle dog at 0.1 mg/kg, iv by HPLC method. In kind it is ADME, organism-based, Canis lupus familiaris. Conditions: in vivo.
The nature of data set [15]: Dose normalized AUC in Beagle dog at 0.3 mg/kg, po by HPLC method. In kind it is ADME, organism-based, Canis lupus familiaris. Conditions: in vivo. In short, it runs like this: as §1
Data set [16] is described as follows: Oral bioavailability in Beagle dog at 0.3 mg/kg by HPLC method. In kind it is ADME, organism-based, Canis lupus familiaris. Conditions: in vivo. In short, it runs like this: as §1
A short description of data set [17]: Dose normalized Cmax in Beagle dog at 0.3 mg/kg, po by HPLC method. In kind it is ADME, organism-based, Canis lupus familiaris. Conditions: in vivo. In short, it runs like this: as §1
Data set [18] can be described thus: Tmax in Beagle dog at 0.3 mg/kg, po by HPLC method. Conditions: in vivo. In kind it is ADME, organism-based, Canis lupus familiaris. The procedure, abridged: as §1
The nature of data set [19]: Drug uptake in Lewis rat blood at 30 mg/kg, po administered as single dose by LC-MS analysis. In kind it is ADME, organism-based. Conditions: in vivo, read-out: Drug uptake. The procedure, abridged: (§2)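 Lewis rats received a single oral dose of 30 mg/kg. Blood was collected at various time points and drug levels were determined.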
Data set [20] in a line: Tmax in Lewis rat blood at 30 mg/kg, po administered as single dose by LC-MS analysis. In kind it is ADME, organism-based. Conditions: whole blood. In short, it runs like this: as §2

For the compound `COc1ncc(-c2ccc3ncnc(-c4cccc(C(=O)N5CCN(C)CC5)c4)c3c2)cc1C(F)(F)F`, in [1], the logP (as a rule, a log measure of how a compound divides between an organic and an aqueous phase) turned out to be 3.9. Moreover, in data set [2], the thermodynamic solubility (in general, the concentration in solution at equilibrium with solid) worked out at 850 µM (≈ 431 µg/mL).

Take `COc1ncc(-c2ccc3ncnc(-c4cccc(C(=O)N5CCN(C(C)=O)CC5)c4)c3c2)cc1C#N`: the log partition coefficient (logP) in [1] amounted to 2.8. This compound registered a thermodynamic solubility in data set [2] of 210 µM (≈ 103 µg/mL). Further, the figures for the Vd in data set [3] and in data set [13] were 2 L/kg and 1 L/kg, respectively. Moreover, the AUC/dose in data set [4] turned out to be 2315 nM·h; in data set [5], 500 nM·h; in data set [9] it was 237 nM·h; in data set [14] it was 2798 nM·h; in data set [15] it was 1188 nM·h. Moreover, the bioavailability (in general, the share of a dose that reaches the circulation, judged against a reference dose that is usually intravenous) in data set [6] worked out at 22%; in [10], 10%; in [16], 42%. In addition, the figures for the Cmax/dose in data set [7], in [11] and in data set [17] were 48 nM, 20 nM and 440 nM, respectively. Moreover, the Tmax (as a rule, the time from dosing to the highest level) came to 3.5 h in [8], 5.3 h in data set [12], 48 min in [18] and 2 h in data set [20]. In addition, the concentration in data set [19] is 5 µM.

In turn, `CN1CCN(C(=O)c2cccc(-c3ncnc4ccc(-c5cnc6ccccc6c5)cc34)c2)CC1` displayed a logP in data set [1] of 3.1. This compound also returned a thermodynamic solubility in data set [2] above 1000 µM.

Compound `COc1ccc(-c2ccc3ncnc(-c4cccc(C(=O)N5CCN(C(C)=O)CC5)c4)c3c2)cc1OC` gave a logP in [1] of 1.9. Moreover, in [2], the solubility (thermodynamic) stood at 800 µM (≈ 397 µg/mL).

`COc1ncc(-c2ccc3ncnc(-c4cccc(C(=O)N5CCN(C(C)=O)CC5)c4)c3c2)cc1C(F)(F)F` came in with a logP in [1] of 3.1. In [2], this compound displayed a thermodynamic solubility of 380 µM (≈ 203 µg/mL).

Consider `COc1ccc(-c2ccc3ncnc(-c4cccc(C(=O)N5CCN(C)CC5)c4)c3c2)cn1`, for which the logP in data set [1] turned out to be 2.2. Moreover, the solubility (thermodynamic) in data set [2] was above 1000 µM.

The compound `COc1ccc(-c2ccc3ncnc(-c4cccc(C(=O)N5CCN(C(C)=O)CC5)c4)c3c2)cn1` displayed a logP in [1] of 2.7. The compound also gave a thermodynamic solubility in [2] above 1000 µM.

In the case of `COc1ccc(-c2ccc3ncnc(N4CCC[C@H](C(=O)N5CCN(C)CC5)C4)c3c2)cn1`, the solubility (thermodynamic) in data set [2] was above 1000 µM.

In the case of `COc1ncc(-c2ccc3ncnc(-c4cccc(C(=O)N5CCN(C)CC5)c4)c3c2)cc1C#N`, the log partition coefficient (logP) in data set [1] is 1.9. This compound also yielded a solubility (thermodynamic) in data set [2] of 420 µM (≈ 195 µg/mL).

In the case of `COc1ccc(-c2ccc3ncnc(-c4cccc(C(=O)N5CCN(C)CC5)c4)c3c2)cc1OC`, the log partition coefficient (logP) in data set [1] was 2.8. This compound gave a solubility (thermodynamic) in data set [2] of 850 µM (≈ 398 µg/mL).

Compound `CC(=O)N1CCN(C(=O)c2cccc(-c3ncnc4ccc(-c5cnc6ccccc6c5)cc34)c2)CC1` returned a logP in data set [1] of 2.8. The compound also came in with a solubility (thermodynamic) in [2] of 610 µM (≈ 297 µg/mL).

Consider `COc1ccc(-c2ccc3ncnc(-c4cncc(C(=O)N5CCN(C)CC5)c4)c3c2)cn1`, for which the logP in data set [1] was determined as 1.9. The solubility (thermodynamic) in [2] is above 1000 µM.
